Each structure is given as a SMILES string.

The target in one assay is T1, Or1m1 (Mus musculus) (UniProt Q8VFM9).
T1 sequence (whole entry): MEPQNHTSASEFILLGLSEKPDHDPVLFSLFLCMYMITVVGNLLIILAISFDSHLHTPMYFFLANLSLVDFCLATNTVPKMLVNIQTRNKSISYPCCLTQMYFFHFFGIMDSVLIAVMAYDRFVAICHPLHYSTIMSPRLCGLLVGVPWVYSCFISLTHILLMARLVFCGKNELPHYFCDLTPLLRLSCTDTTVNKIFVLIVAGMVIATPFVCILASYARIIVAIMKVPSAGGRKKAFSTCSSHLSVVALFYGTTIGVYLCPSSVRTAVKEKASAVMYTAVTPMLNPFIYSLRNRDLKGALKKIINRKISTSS
As to conditions: stereoisomer not certain. The essentials: (§1)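 Assay methods differ from source to source, frequently being transient luciferase assays in mammalian cell lines. For each receptor–molecule pair, the label responsive (active) applies when the original authors judged the measured signal statistically different from baseline, and non-responsive (inactive) applies otherwise.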
Consider `COc1cnccn1`, for which the “odorant receptor agonist call” value was “inactive”.
As for `CCC(C)c1nccnc1OC` (stereo not drawn), the “odorant receptor agonist call” value is “inactive”.
Still for that read-out and setting: the same measure for `COc1nccnc1C(C)C`: “inactive”; for `CCc1nccnc1CC`: “inactive”; for `CCc1ncc(C)nc1CC`: “inactive”.

The target of another assay is T2, Or2c1 (Mus musculus) (UniProt P23275).
T2 sequence (whole entry): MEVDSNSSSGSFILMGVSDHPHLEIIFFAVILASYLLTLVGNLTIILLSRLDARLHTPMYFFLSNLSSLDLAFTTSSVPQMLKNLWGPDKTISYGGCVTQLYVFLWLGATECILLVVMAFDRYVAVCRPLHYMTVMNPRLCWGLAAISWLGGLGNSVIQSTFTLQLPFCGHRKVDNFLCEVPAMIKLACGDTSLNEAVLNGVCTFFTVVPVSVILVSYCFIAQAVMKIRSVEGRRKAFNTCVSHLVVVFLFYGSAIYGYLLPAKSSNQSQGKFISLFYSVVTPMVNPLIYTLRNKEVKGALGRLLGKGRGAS
As to conditions: stereoisomer not certain. A digest of the protocol:
as §1
As to `CCCCCO`, the “odorant receptor agonist call” value was “inactive”.
Regarding `CCC(C(=O)O)c1ccccc1` (stereo not drawn), the “odorant receptor agonist call” value was “inactive”.
Turning to `CCCCCCC(=O)[O-].[H+]`, the “odorant receptor agonist call” value was “inactive”.
On to `CCCCOC(=O)C(C)OC(=O)CCC` (stereo not drawn), for which the “odorant receptor agonist call” value is “inactive”.
`O=c1ccc2ccccc2o1`: the “odorant receptor agonist call” value was “inactive”.

The next assay addresses T3, Or5an6 (Mus musculus) (UniProt Q8VFV4).
T3 sequence (whole entry): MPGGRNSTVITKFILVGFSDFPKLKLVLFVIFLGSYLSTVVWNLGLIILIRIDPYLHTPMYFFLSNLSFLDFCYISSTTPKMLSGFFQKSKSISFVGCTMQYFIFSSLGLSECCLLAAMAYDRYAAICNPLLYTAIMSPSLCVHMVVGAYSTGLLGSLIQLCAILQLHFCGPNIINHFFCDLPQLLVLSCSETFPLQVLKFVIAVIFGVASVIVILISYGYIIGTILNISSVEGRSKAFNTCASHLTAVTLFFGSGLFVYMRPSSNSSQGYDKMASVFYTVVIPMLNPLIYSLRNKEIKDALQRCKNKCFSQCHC
As to conditions: stereoisomer not certain. The essentials:
as §1
Take `O=C1CCCC=CCCCCCCCCCC1`: the “odorant receptor agonist call” value was “active”.
On the same count and under the same terms, the same measure for `O=C1CCCCCC=CCCCCCCCCO1`: “active”; for `CC1C(C)(C)C2=C(C(=O)CCC2)C1(C)C` (stereo not drawn): “inactive”.
`O=C1CCCCCCCCCC1`: the “odorant receptor agonist call” value was “inactive”.
Turning to `CC1CC=CCCCCCCCCC(=O)C1` (stereo not drawn), the “odorant receptor agonist call” value is “active”.
On the same count and under the same terms, to `O=C1C=CCCCCCCCCCCCCO1` belongs “active”.
Turning to `CCCCCCCC(=O)CCCCCCC`, the “odorant receptor agonist call” value was “active”.
On the same count and under the same terms, to `O=C1CCCCCCCCC1` belongs “active”; to `O=C1CCCCCCCCCCCCCC1`, “active”; to `CC1CCCCCCCCCCCC(=O)C1` (stereo not drawn), “active”.
For `CCCCCCCCCCCCCC(C)=O`, the “odorant receptor agonist call” value is “active”.
As to `CCC(=O)OCC(C)(C)OC(C)C1CCCC(C)(C)C1` (stereo not drawn), the “odorant receptor agonist call” value was “active”.
As for `O=C1CCCCCCC=CCCCCCCC1`, the “odorant receptor agonist call” value is “active”.

Source of the values: the M2OR odorant receptor database.
